Converted amounts (≈) assume the structure as drawn. The source made the active and inactive calls.
What was measured:
Mus musculus [1] = test: In vivo Mean survival time of Plasmodium berghei parasitized mice dosed at 160 mg/kg; assay type: functional
In short: (§1)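 Mice infected with drug-sensitive Plasmodium berghei strain KBG 173. Result given as T − C: the mean survival time of treated mice beyond that of untreated infected controls. A compound counts as active when T − C is ≥ 6.2 days.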

Mus musculus [2] = test: In vivo Mean survival time of Plasmodium berghei parasitized mice dosed at 40 mg/kg; assay type: functional; in short: as §1
Mus musculus [3] = test: In vivo Mean survival time of Plasmodium berghei parasitized mice dosed at 640 mg/kg; assay type: functional; in short: as §1
Plasmodium falciparum [4] = test: In vitro antimalarial activity against Plasmodium falciparum W2; assay type: functional, organism-based
In short: (§2)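 Parasite growth inhibition was read out as uptake of tritiated hypoxanthine.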

Plasmodium falciparum [5] = test: (§3) In vitro antimalarial activity against Plasmodium falciparum D6; assay type: functional, organism-based
In short: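 Parasite growth inhibition read as uptake of tritiated hypoxanthine.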

Mus musculus [6] = test: In vivo Mean survival time of Plasmodium berghei parasitized mice dosed at 160 mg/kg; Not active; assay type: functional, organism-based; parameters: dose 160 mg/kg
In short: (§4)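 Mice were infected with the drug-sensitive P. berghei strain KBG 173 and given the stated dose. T − C is the mean survival time of treated mice beyond that of untreated controls. A compound counts as active only if T − C is ≥ 6.2 days, and toxicity is flagged separately.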

Mus musculus [7] = test: In vivo Mean survival time of Plasmodium berghei parasitized mice dosed at 40 mg/kg; Not active; assay type: functional, organism-based; parameters: dose 40 mg/kg; in short: as §4
Mus musculus [8] = test: In vivo Mean survival time of Plasmodium berghei parasitized mice dosed at 640 mg/kg; Not active; assay type: functional, organism-based; parameters: dose 640 mg/kg; in short: as §4
Plasmodium falciparum [9] = test: In vitro antimalarial activity against Plasmodium falciparum D6.; assay type: functional, organism-based; in short: as §2
Mus musculus [10] = test: In vivo Mean survival time of Plasmodium berghei parasitized mice dosed at 640 mg/kg; Toxic; assay type: functional, organism-based; parameters: dose 640 mg/kg; in short: as §4
Plasmodium falciparum [11] = test: as §3; assay type: functional, organism-based; in short: as §2; remark: listed apart in the source
Mus musculus [12] = test: In vivo Mean survival time of Plasmodium berghei parasitized mice dosed at 160 mg/kg; Toxic; assay type: functional, organism-based; parameters: dose 160 mg/kg; in short: as §4

COc1ccc2c(c1OC)C[N+]1([O-])CCc3cc4c(cc3C1C2)OCO4 (stereo not given)
T-C (Mus musculus [1]): 0.2 days | T-C (Mus musculus [2]): 0 days | T-C (Mus musculus [3]): 0 days | IC50 (Plasmodium falciparum [4]): 0.558 µg/mL (≈ 1.57 µM) | IC50 (Plasmodium falciparum [5]): 0.565 µg/mL (≈ 1.59 µM)

COc1ccc2c(c1OC)C(C#N)N1CCc3cc4c(cc3C1=C2)OCO4 (stereo not given)
T-C (Mus musculus [6]): inactive | T-C (Mus musculus [7]): inactive | T-C (Mus musculus [8]): inactive | IC50 (Plasmodium falciparum [4]): 0.143 µg/mL (≈ 0.395 µM) | IC50 (Plasmodium falciparum [9]): 0.101 µg/mL (≈ 0.279 µM)

COc1ccc2c(c1OC)C[N+]1(C)CCc3cc4c(cc3C1C2)OCO4.[I-] (stereo not given)
T-C (Mus musculus [6]): inactive | T-C (Mus musculus [7]): inactive | T-C (Mus musculus [8]): inactive | IC50 (Plasmodium falciparum [4]): 1.34 µg/mL | IC50 (Plasmodium falciparum [5]): 0.97 µg/mL

COc1ccc2c(OC)c3[n+](cc2c1OC)CCc1cc2c(cc1-3)OCO2
T-C (Mus musculus [1]): -0.2 days | T-C (Mus musculus [2]): -0.2 days | T-C (Mus musculus [3]): 0.2 days | IC50 (Plasmodium falciparum [4]): 0.701 µg/mL | IC50 (Plasmodium falciparum [9]): 0.568 µg/mL

COc1ccc2cc3[n+](cc2c1OC)CCc1cc2c(cc1-3)OCO2.[Cl-] [BERBERINE CHLORIDE]
T-C (Mus musculus [1]): 1 days | T-C (Mus musculus [2]): 0.6 days | T-C (Mus musculus [10]): Toxic | IC50 (Plasmodium falciparum [4]): 0.148 µg/mL | IC50 (Plasmodium falciparum [11]): 0.141 µg/mL

COc1ccc2c(c1OC)CN1CCc3cc4c(cc3[C@@H]1C2)OCO4 [CANADINE]
T-C (Mus musculus [1]): 0.1 days | T-C (Mus musculus [2]): 0.1 days | T-C (Mus musculus [3]): 0.3 days | IC50 (Plasmodium falciparum [4]): 1.74 µg/mL (≈ 5.12 µM) | IC50 (Plasmodium falciparum [5]): 0.555 µg/mL (≈ 1.64 µM)

COc1ccc2c(c1OC)CN1CCc3cc4c(cc3C1=C2)OCO4 [DIHYDROBERBERINE]
T-C (Mus musculus [12]): Toxic | T-C (Mus musculus [2]): -0.2 days | T-C (Mus musculus [10]): Toxic | IC50 (Plasmodium falciparum [4]): 0.171 µg/mL (≈ 0.507 µM) | IC50 (Plasmodium falciparum [5]): 0.12 µg/mL (≈ 0.356 µM)

COc1cc2c(cc1O)CC[n+]1cc3c(OC)c(OC)ccc3cc1-2.[Cl-] [JATRORRHIZINE CHLORIDE]
T-C (Mus musculus [6]): inactive | T-C (Mus musculus [7]): inactive | T-C (Mus musculus [8]): inactive | IC50 (Plasmodium falciparum [4]): 1.61 µg/mL | IC50 (Plasmodium falciparum [5]): 0.422 µg/mL

COc1ccc2cc3n(c(=O)c2c1OC)CCc1cc2c(cc1-3)OCO2 [OXYBERBERINE]
T-C (Mus musculus [1]): 0.5 days | T-C (Mus musculus [2]): 0.1 days | T-C (Mus musculus [3]): 0.3 days | IC50 (Plasmodium falciparum [4]): 2.01 µg/mL (≈ 5.71 µM) | IC50 (Plasmodium falciparum [9]): 0.557 µg/mL (≈ 1.59 µM)

COc1cc2c(cc1OC)-c1cc3ccc(OC)c(OC)c3c[n+]1CC2.[Cl-] [PALMATINE CHLORIDE]
T-C (Mus musculus [12]): Toxic | T-C (Mus musculus [2]): 0.5 days | T-C (Mus musculus [10]): Toxic | IC50 (Plasmodium falciparum [4]): 0.163 µg/mL | IC50 (Plasmodium falciparum [9]): 0.281 µg/mL
